Assay results as given in publication PMC8458242 (Biochimie, 2021).
Entries after “also recorded” stand apart in the source; their conditions may differ. Like-named read-outs stand apart in the source and are kept apart here. One block for each compound: values may come before it.

Assays:
HIV-1 (X4LAI.04) = assay: Anti-HIV-1 activity in HIV-1/CMV coinfected human tissues ex vivo; format: cell-based; conditions: for inhibition of HIV-1 replication by controls: coinfected tissues, control drugs, concentration not given, n=3; for inhibition of cumulative production of p24gag: HIV-1/CMV-coinfected human lymphoid tissue, 10 μM, 15 days
How it was run: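 Tonsillar tissue blocks (2-3 mm) kept on collagen sponge at the air-liquid interface, RPMI 1640 with 15% FBS. Pretreated with test compound at 10 μM 12 h before coinoculation with HIV-1 X4LAI.04 and CMV AD169. Medium changed every 3 days; cultured 15 days at 37°C. p24gag in medium measured by Luminex bead assay, as percent of untreated control. Means ± SEM, 3 or 6 donors.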

CMV = conditions: cited from earlier work
MT-4 cells [1] = conditions: cited from earlier work
MT-4 cells [2] = assay: Viability assay in MT-4 cell cultures; format: cell-based, Human
WS1 cells = assay: Viability assay in WS1 cell cultures; format: cell-based, human; conditions: read-out: Cytotoxicity CC50; WS1 cell line, MTT, three days
[3] = Viability assay in WS1 cell cultures; format: cell-based, human; conditions: human, WS1 cells
CMV AD169 = assay: Anti-CMV activity in WS1 cell cultures; format: cell-based, Human cytomegalovirus; conditions: human fibroblast WS1 cell line infected with CMV AD169, 5 days, n=3
[4] = system: esterase from porcine liver; assay: Hydrolysis of the compounds by esterase from porcine liver; conditions: Tris-HCl buffer pH 8.2, 37 °C
HIV-1 X4LAI.04 = assay: Anti HIV-1 activity in human tonsillar tissue ex vivo; format: cell-based; conditions: 12 days
CMV (AD169) = assay: Anti-CMV activity in HIV-1/CMV coinfected human tissues ex vivo; format: cell-based, Human cytomegalovirus; conditions: for inhibition of number of CMV DNA copies/μL: HIV-1/CMV-coinfected human lymphoid tissue, 10 μM, 15 days
How it was run: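 Human tonsil tissue blocks (2-3 mm) cultured on collagen sponge at the air-liquid interface in RPMI 1640 with 15% FBS. Blocks pretreated with test compound (10 μM) 12 h before simultaneous infection with HIV-1 X4LAI.04 and CMV AD169 stocks. Medium changed every 3 days; 15 days at 37°C. CMV DNA in culture medium measured by real-time PCR, as percent of untreated control. Means ± SEM, 3 or 6 donors.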

[5] = system: esterase from porcine liver
[6] = Viability assay in MT-4 cell cultures; format: cell-based, Human; conditions: human, MT-4 cells
[7] = 1 nM (first of five concentrations ranging from 1 nM to 10 μM)
[8] = 10 μM (fifth of five concentrations ranging from 1 nM to 10 μM)
[9] = fourth of five concentrations ranging from 1 nM to 10 μM
[10] = second of five concentrations ranging from 1 nM to 10 μM
[11] = third of five concentrations ranging from 1 nM to 10 μM

Structure (SMILES): Nc1ccn([C@@H]2CS[C@H](CO)O2)c(=O)n1 [3TC, (−)-L-2′,3′-dideoxy-3′-thiacytidine]
inhibition of HIV-1 replication by controls (HIV-1 (X4LAI.04)): 99.7 ± 0.2%
effect on CMV replication / anti CMV activity (CMV): no effect on CMV replication
CC50 (MT-4 cells [1]): > 100 µM

Structure (SMILES): Cc1cn([C@H]2C[C@H](N=[N+]=[N-])[C@@H](COC(=O)Cn3c(=O)ccn(CCCCCCCCCCOc4ccc(Br)cc4)c3=O)O2)c(=O)[nH]c1=O [3e, (3'-azido-3'-deoxytimidine)-2-(3-((4-bromophenoxy)decyl)-2,6-dioxo-2,3-dihydropyrimidin-1(6H)-yl)acetate]
CC50 (MT-4 cells [2]): > 100 µM
CC50 (WS1 cells): 182 µM

Structure (SMILES): O=C(O)Cn1c(=O)ccn(CCCCCCCCOc2ccc(Br)cc2)c1=O [2d, [3-[8-(4-bromophenoxy)octyl]-2,6-dioxo-3,6-dihydropyrimidin-1(2H)-yl]acetic acid]
CC50 at 3 days [3]: 90.5 µM

Structure (SMILES): O=C(O)Cn1c(=O)ccn(CCCOc2ccc(Br)cc2)c1=O [2a, [3-[3-(4-bromophenoxy)propyl]-2,6-dioxo-3,6-dihydropyrimidin-1(2H)-yl]acetic acid]
Antiviral activity EC50 ± SD (CMV AD169): inactive
CC50 at 3 days [3]: 965 µM

T1/2 of hydrolysis by esterase [4]: 7 to 8 h
Structure (SMILES): Cc1cn([C@H]2C[C@H](N=[N+]=[N-])[C@@H](COC(=O)Cn3c(=O)ccn(CCCCCOc4ccc(Br)cc4)c3=O)O2)c(=O)[nH]c1=O [3b, (3'-azido-3'-deoxytimidine)-2-(3-((4-bromophenoxy)pentyl)-2,6-dioxo-2,3-dihydropyrimidin-1(6H)-yl)acetate]
CC50 (MT-4 cells [2]): > 100 µM
CC50 (WS1 cells): 173 µM

T1/2 of hydrolysis by esterase [4]: about 24 hrs
Structure (SMILES): Nc1ccn([C@@H]2CS[C@H](COC(=O)Cn3c(=O)ccn(CCCCCCOc4ccc(Br)cc4)c3=O)O2)c(=O)n1 [4c, ((−)-L-2′,3′-dideoxy-3′-thiacytidine)-2-(3-((4-bromophenoxy)hexyl)-2,6-dioxo-2,3-dihydropyrimidin-1(6H)-yl)acetate]
CC50 (MT-4 cells [2]): > 100 µM
inhibition of HIV-1 replication (HIV-1 X4LAI.04; [7]): 0.6 ± 0.2%
inhibition of HIV-1 replication (HIV-1 X4LAI.04; [8]): 99.6 ± 0.1%
inhibition of HIV-1 replication (HIV-1 X4LAI.04; [9]): 88.6 ± 2.9%
inhibition of HIV-1 replication (HIV-1 X4LAI.04; [10]): 14.6 ± 6.5%
inhibition of HIV-1 replication (HIV-1 X4LAI.04; [11]): 45.7 ± 3.7%
inhibition of cumulative production of p24gag (HIV-1 (X4LAI.04)): 99.4 ± 0.4%
inhibition of number of CMV DNA copies/μL (CMV (AD169)): 78.7 ± 1.7%

Structure (SMILES): O=C(O)Cn1c(=O)ccn(CCCCCOc2ccc(Br)cc2)c1=O [2b, [3-[5-(4-bromophenoxy)pentyl]-2,6-dioxo-3,6-dihydropyrimidin-1(2H)-yl]acetic acid]
CC50 at 3 days [3]: 749 µM

hydrolysis totally completed after [5]: 5 to 6 h
Structure (SMILES): CC(=O)OC[C@H]1O[C@@H](n2cc(C)c(=O)[nH]c2=O)C[C@@H]1OC(C)=O [Thymidine diacetate]

Structure (SMILES): Nc1nc(O)c2ncn(COC(CO)CO)c2n1 [GCV, ganciclovir, reference compound]
CC50 at 3 days [3]: 500 µM

Structure (SMILES): Cc1cn([C@H]2C[C@H](N=[N+]=[N-])[C@@H](COC(=O)Cn3c(=O)ccn(CCCCCCCCCCCCOc4ccc(Br)cc4)c3=O)O2)c(=O)[nH]c1=O [3f, (3'-azido-3'-deoxytimidine)-2-(3-((4-bromophenoxy)dodecyl)-2,6-dioxo-2,3-dihydropyrimidin-1(6H)-yl)acetate]
CC50 (MT-4 cells [2]): > 100 µM
CC50 (WS1 cells): 253 µM

Structure (SMILES): Cc1cn([C@H]2C[C@H](N=[N+]=[N-])[C@@H](COC(=O)Cn3c(=O)ccn(CCCOc4ccc(Br)cc4)c3=O)O2)c(=O)[nH]c1=O [3a, (3'-azido-3'-deoxytimidine)-2-(3-((4-bromophenoxy)propyl)-2,6-dioxo-2,3-dihydropyrimidin-1(6H)-yl)acetate]
CC50 (MT-4 cells [2]): 82.1 µM
CC50 (WS1 cells): 347 µM

Structure (SMILES): O=C(O)Cn1c(=O)ccn(CCCCCCCCCCCCOc2ccc(Br)cc2)c1=O [2f, [3-[12-(4-bromophenoxy)dodecyl]-2,6-dioxo-3,6-dihydropyrimidin-1(2H)-yl]acetic acid]
Antiviral activity EC50 ± SD (CMV AD169): inactive
CC50 at 3 days [3]: 22 µM

Structure (SMILES): Cc1cn([C@H]2C[C@H](N=[N+]=[N-])[C@@H](COC(=O)Cn3c(=O)ccn(CCCCCCCCOc4ccc(Br)cc4)c3=O)O2)c(=O)[nH]c1=O [3d, (3'-azido-3'-deoxytimidine)-2-(3-((4-bromophenoxy)octyl)-2,6-dioxo-2,3-dihydropyrimidin-1(6H)-yl)acetate]
CC50 (MT-4 cells [2]): > 100 µM
CC50 (WS1 cells): 600 µM

Structure (SMILES): O=C(O)Cn1c(=O)ccn(CCCCCCCCCCOc2ccc(Br)cc2)c1=O [2e, [3-[10-(4-bromophenoxy)decyl]-2,6-dioxo-3,6-dihydropyrimidin-1(2H)-yl]acetic acid]
Antiviral activity EC50 ± SD (CMV AD169): inactive
CC50 at 3 days [3]: 164 µM

Structure (SMILES): Cc1cn([C@H]2C[C@H](N=[N+]=[N-])[C@@H](CO)O2)c(=O)[nH]c1=O [AZT, 2',3'-dideoxy-3'-azidothymidine]
inhibition of HIV-1 replication by controls (HIV-1 (X4LAI.04)): 97.0 ± 1.6%
effect on CMV replication / anti CMV activity (CMV): does not have any anti CMV activity; also recorded: no effect on CMV replication
CC50 (MT-4 cells [1]): > 100 µM

T1/2 of hydrolysis by esterase [4]: 7 to 8 h
Structure (SMILES): Cc1cn([C@H]2C[C@H](N=[N+]=[N-])[C@@H](COC(=O)Cn3c(=O)ccn(CCCCCCOc4ccc(Br)cc4)c3=O)O2)c(=O)[nH]c1=O [3c, (3'-azido-3'-deoxytimidine)-2-(3-((4-bromophenoxy)hexyl)-2,6-dioxo-2,3-dihydropyrimidin-1(6H)-yl)acetate]
CC50 (MT-4 cells [2]): > 100 µM
CC50 (WS1 cells): 393 µM
inhibition of HIV-1 replication (HIV-1 X4LAI.04; [7]): 0 ± 0.5%
inhibition of HIV-1 replication (HIV-1 X4LAI.04; [8]): 96.2 ± 1.0%
inhibition of HIV-1 replication (HIV-1 X4LAI.04; [9]): 76.5 ± 3.3%
inhibition of HIV-1 replication (HIV-1 X4LAI.04; [10]): 17.9 ± 8.2%
inhibition of HIV-1 replication (HIV-1 X4LAI.04; [11]): 31.4 ± 7.7%
inhibition of cumulative production of p24gag (HIV-1 (X4LAI.04)): 97.2 ± 2.1%
inhibition of number of CMV DNA copies/μL (CMV (AD169)): 86.9 ± 3.3%

Structure (SMILES): O=C(O)Cn1c(=O)ccn(CCCCCCOc2ccc(Br)cc2)c1=O [2c, [3-[6-(4-bromophenoxy)hexyl]-2,6-dioxo-3,6-dihydropyrimidin-1(2H)-yl]acetic acid]
CC50 at 3 days [6]: > 100 µM
CC50 at 3 days [3]: 724 µM
inhibition of CMV by control compounds (CMV (AD169); coinfected tissues, control compounds, concentration not given, n=3): 68.6 ± 11.3%
